≈ marks a conversion by molar mass, not a printed value. Calls of active or inactive are those of the source. The calls are words filed in the database; no cut-off is given here.
Legend:
[1] = tested on: Mycolicibacterium smegmatis; experiment: Antimycobacterial activity against Mycobacterium smegmatis MC(2)155 assessed as reduction in microbial growth incubated for 24 hrs by resazurin dye based assay; assay type: functional
[2] = Lipophilicity, log P of the compound; assay type: physicochemical; settings: octanol/water
[3] = Kinetic solubility in pH 7.4 PBS incubated for 5 mins by UV-spectrophotometry analysis; assay type: physicochemical; settings: read-out: Kinetic_solubility
Method in brief: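 Compounds from 10 mM DMSO stock diluted in PBS pH 7.4 to a seven-point series (0.2–100 μM), final DMSO 1%, shaken 5 min at 25 °C. Turbidity read by UV at 620 nm; Log_S converted to solubility as S = 10^LogS. Nicardipine control; triplicate.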

[4] = Metabolic stability in mouse liver microsome assessed as intrinsic clearance measured upto 30 mins in presence of NADPH by LC-MS/MS analysis; assay type: ADME; settings: liver microsomes, read-out: CLH
Method in brief: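 1 μM compound with 0.5 mg/mL mouse liver microsomes, with or without NADPH (1 mM), 37 °C, sampled at 0, 5, 10, 15 and 30 min. Parent loss followed by LC-MS/MS, giving mean CLint and t1/2. Two replicates per compound; up to three species-specific control compounds included.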

[5] = Metabolic stability in mouse hepatocyte assessed as intrinsic clearance measured upto 60 mins […] by LC-MS/MS analysis; assay type: ADME, cell-based; settings: hepatocytes, 1 h
Method in brief: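 Mouse hepatocytes at 0.5 × 10^6 cells/mL incubated with 1 μM compound at 37 °C, sampled at 0, 10, 20, 30, 45 and 60 min. Disappearance with and without hepatocytes measured by LC-MS/MS; output is mean CLint and t1/2. Duplicate per compound, with up to three species-specific controls.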

[6] = Efflux ratio of permeability across basolateral to apical side over apical to basolateral side in human Caco-2 cells incubated for 2 hrs by LC-MS/MS analysis; assay type: ADME, cell-based
[7] = tested on: Corynebacterium glutamicum; experiment: Inhibition of mycolic acid biosynthesis in Corynebacterium glutamicum pks13 at 0.5 to 5 times MIC incubated for 6 hrs by TLC based autoradiography analysis; assay type: functional, organism-based
[8] = tested on: Corynebacterium glutamicum; experiment: Inhibition of mycolic acid biosynthesis in Corynebacterium glutamicum harboring MmpL3 at 0.5 to 5 times MIC incubated for 6 hrs by TLC based autoradiography analysis; assay type: functional, organism-based
[9] = tested on: Mycobacterium tuberculosis; experiment: Antitubercular activity against drug-sensitive Mycobacterium tuberculosis H37Rv pTYOK assessed as inhibition of bacterial growth measured upto 3 days by luminometer based analysis; assay type: functional; settings: 72 h, time <= 3 day
[10] = tested on: Mycobacterium tuberculosis; experiment: Antitubercular activity against drug-sensitive Mycobacterium tuberculosis H37Rv assessed as inhibition of bacterial growth measured for 7 days by REMA analysis; assay type: functional; settings: 168 h, time 7 day
Method in brief: (§1)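 REMA: 2-fold dilutions in CMM MOD2 medium, wells inoculated at 1×10^6 CFU/mL, 7 days at 37 °C with 200 rpm agitation; resazurin (0.02% w/v in PBS pH 7.4, 5% Tween 80) then 6 h at room temperature; OD570 vs vehicle; MIC99 by modified Gompertz function; three biological replicates.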

[11] = tested on: Mycobacterium tuberculosis; experiment: Antitubercular activity against Mycobacterium tuberculosis 1192/015 assessed as inhibition of bacterial growth measured for 7 days by REMA analysis; assay type: functional; settings: 1192/015, 168 h, time 7 day; method in brief: as §1
HepG2 [12] = experiment: Cytotoxicity against human HepG2 cells assessed as reduction in cell viability incubated for 24 hrs in presence of glucose by MTT assay; assay type: functional, cell-based; settings: HepG2, 24 h
HepG2 [13] = experiment: Cytotoxicity against human HepG2 cells assessed as reduction in cell viability incubated for 24 hrs in presence of galactose by MTT assay; assay type: functional, cell-based; settings: HepG2, 24 h
[14] = tested on: Mycobacterium tuberculosis; experiment: Bactericidal activity against Mycobacterium tuberculosis H37Rv incubated for 6 to 10 days by time kill assay; assay type: functional, organism-based; settings: dose <= 96.0 µM, time 6-10 day
Method in brief: (§2)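 Time-kill: 2-fold dilutions 96–3 μM in CMM MOD2, 0.1% DMSO vehicle; start 1×10^6 CFU/mL, 37 °C, 200 rpm; sampled days 0, 2, 6, 10, 14; 10-fold dilutions spotted in triplicate on 7H10, counted after 3 weeks; three biological repeats; factorial ANOVA with Tukey post hoc.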

[15] = tested on: Mycobacterium tuberculosis; experiment: Bactericidal activity against Mycobacterium tuberculosis H37Rv assessed as reduction in bacterial count at […] uM incubated for 6 days by time kill assay; assay type: functional; settings: time 6 day; method in brief: as §2
[16] = tested on: Mycobacterium tuberculosis; experiment: Bactericidal activity against Mycobacterium tuberculosis H37Rv assessed as reduction in bacterial count at […] uM incubated for 14 days by time kill assay; assay type: functional; settings: time 14 day; method in brief: as §2
[17] = tested on: Mycobacterium tuberculosis; experiment: Bactericidal activity against Mycobacterium tuberculosis H37Rv assessed as reduction in viable count at 48 uM incubated for 6 days by CV-AM staining based flow cytometry analysis; assay type: functional; settings: time 6 day
Method in brief: (§3)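 H37Rv from time-kill wells (3–96 μM, 0.1% DMSO vehicle) at each time point, stained in quadruplicate 1 h, 37 °C, dark with 20 μM CV-AM and/or 20 μM Sytox Green; fixed 4% formaldehyde 1 h; flow cytometry (405/488 nm lasers); singlets gated by FSC area/height, quadrant gates P1–P4.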

[18] = tested on: Mycobacterium tuberculosis; experiment: Bactericidal activity against Mycobacterium tuberculosis H37Rv assessed as reduction in viable count at 48 uM incubated for 10 days by CV-AM staining based flow cytometry analysis; assay type: functional; settings: time 10 day; method in brief: as §3
[19] = tested on: Mycobacterium tuberculosis; experiment: Bactericidal activity against Mycobacterium tuberculosis H37Rv assessed as reduction in viable count at 48 uM incubated for 14 days by CV-AM staining based flow cytometry analysis; assay type: functional; settings: time 14 day; method in brief: as §3
[20] = tested on: Mycobacterium tuberculosis; experiment: Bactericidal activity against Mycobacterium tuberculosis H37Rv assessed as reduction in viable count at 96 uM incubated for 14 days by sytox green staining based flow cytometry analysis; assay type: functional, organism-based; settings: time 14.0 day; method in brief: as §3
[21] = tested on: Mycolicibacterium smegmatis; experiment: Inhibition of cell wall biosynthesis in Mycobacterium smegmatis assessed as formation of cytoplasmic membrane phospholipids at 0.5 to 5 times MIC incubated for 6 hrs in presence of [14C]acetate by TLC based autoradiography analysis; assay type: functional, organism-based
[22] = tested on: Mycobacterium tuberculosis; experiment: Bactericidal activity against Mycobacterium tuberculosis H37Rv assessed as reduction in viable count at 96 uM incubated for 6 days by CV-AM staining based flow cytometry analysis; assay type: functional; settings: time 6 day; method in brief: as §3
[23] = tested on: Mycobacterium tuberculosis; experiment: Bactericidal activity against Mycobacterium tuberculosis H37Rv assessed as reduction in viable count at 96 uM incubated for 10 days by CV-AM staining based flow cytometry analysis; assay type: functional; settings: time 10 day; method in brief: as §3
[24] = tested on: Mycobacterium tuberculosis; experiment: Bactericidal activity against Mycobacterium tuberculosis H37Rv assessed as reduction in viable count at 96 uM incubated for 14 days by CV-AM staining based flow cytometry analysis; assay type: functional; settings: time 14 day; method in brief: as §3
[25] = tested on: Mycobacterium tuberculosis; experiment: Bactericidal activity against Mycobacterium tuberculosis H37Rv assessed as reduction in viable count at 48 uM incubated for 6 days by sytox green staining based flow cytometry analysis; assay type: functional; settings: time 6 day; method in brief: as §3
[26] = tested on: Mycobacterium tuberculosis; experiment: Bactericidal activity against Mycobacterium tuberculosis H37Rv assessed as reduction in viable count at 48 uM incubated for 14 days by sytox green staining based flow cytometry analysis; assay type: functional; settings: time 14 day; method in brief: as §3
[27] = tested on: Mycolicibacterium smegmatis; experiment: Inhibition of macromolecule biosynthesis in Mycobacterium smegmatis assessed as reduction in incorporation of [3H]-thymidine in DNA at 0.75 times MIC incubated for 36 hrs; assay type: functional, organism-based
[28] = tested on: Mycolicibacterium smegmatis; experiment: Inhibition of macromolecule biosynthesis in Mycobacterium smegmatis assessed as reduction in incorporation of [3H]-uridine in RNA at 0.75 times MIC incubated for 36 hrs; assay type: functional, organism-based
[29] = tested on: Mycolicibacterium smegmatis; experiment: Inhibition of macromolecule biosynthesis in Mycobacterium smegmatis assessed as reduction in incorporation of [3H]-leucine in protein at 0.75 times MIC incubated for 36 hrs; assay type: functional, organism-based
[30] = tested on: Mycolicibacterium smegmatis; experiment: Inhibition of macromolecule biosynthesis in Mycobacterium smegmatis assessed as reduction in incorporation of [3H]-diaminopimelic acid in peptidoglycan at 1 times MIC incubated for 6 hrs; assay type: functional, organism-based
[31] = tested on: Mycolicibacterium smegmatis; experiment: Inhibition of cell wall biosynthesis in Mycobacterium smegmatis assessed as reduction in trehalose monomycolate accumulation at 0.5 to 5 times MIC incubated for 6 hrs in presence of [14C]acetate by MPA staining based TLC analysis; assay type: functional, organism-based
[32] = tested on: Mycolicibacterium smegmatis; experiment: Inhibition of cell wall biosynthesis in Mycobacterium smegmatis assessed as reduction in trehalose dimycolate accumulation at 0.5 to 5 times MIC incubated for 6 hrs in presence of [14C]acetate by alpha-napthol staining based TLC analysis; assay type: functional, organism-based
[33] = tested on: Mycolicibacterium smegmatis; experiment: Inhibition of mycolic acid biosynthesis in Mycobacterium smegmatis at 5 times MIC incubated for 12 hrs in presence of [14C]acetate by TLC based autoradiography analysis; assay type: functional, organism-based
[34] = tested on: Corynebacterium glutamicum; experiment: Inhibition of mycolic acid biosynthesis in Corynebacterium glutamicum at 0.5 to 5 times MIC incubated for 6 hrs by TLC based autoradiography analysis; assay type: functional, organism-based

SMILES: CC(C)NC[C@@H]1C[C@H](c2ccc(OC(F)(F)F)cc2)N1Cc1ccccc1Br (racemic)
- MIC99 [1]: 23 µM
- logP [2]: 6.26

SMILES: COCCNC[C@@H]1C[C@H](c2ccc(OC(F)(F)F)cc2)N1Cc1ccccc1OC(F)(F)F (racemic)
- MIC99 [1]: 29 µM
- logP [2]: 6.1

SMILES: FC(F)(F)Oc1ccc([C@H]2C[C@@H](CN3CCCC3)N2Cc2ccccc2OC(F)(F)F)cc1 (racemic)
- logP [2]: 6.93
- solubility kinetic at 5 min [3]: 7 µM (≈ 3.32 µg/mL)
- microsomal CLint [4]: > 150 µL/min/mg
- intrinsic clearance (CLint) [5]: < 60 µL/min/mg
- efflux ratio at 2 h [6]: < 1
- inhibition [7]: Active
- inhibition [8]: Active

SMILES: Clc1cc(Cl)cc([C@H]2C[C@@H](CN3CCCC3)N2Cc2ccccc2Br)c1 (racemic)
- MIC99 [1]: 14 µM
- logP [2]: 6.05

SMILES: FC(F)(F)c1cc([C@H]2C[C@@H](CN3CCCC3)N2Cc2ccccc2Br)cc(C(F)(F)F)c1 (racemic)
- MIC99 [1]: 26 µM
- logP [2]: 6.6
- MIC50 [9]: 6.9 µM (≈ 3.6 µg/mL)
- MIC99 [10]: 3.3 µM (≈ 1.72 µg/mL)
- MIC99 [11]: 19.1 µM (≈ 9.96 µg/mL)
- microsomal CLint [4]: > 150 µL/min/mg
- intrinsic clearance (CLint) [5]: < 60 µL/min/mg
- efflux ratio at 2 h [6]: < 1
- inhibition [7]: Active
- inhibition [8]: Active

SMILES: Brc1cc(Br)cc([C@H]2C[C@@H](CN3CCCC3)N2Cc2ccccc2Br)c1 (racemic)
- microsomal CLint [4]: > 150 µL/min/mg
- intrinsic clearance (CLint) [5]: < 60 µL/min/mg
- IC50 (HepG2 [12]): > 100 µM
- IC50 (HepG2 [13]): > 100 µM
- Activity [14]: Dose-Dependent Effect
- Activity [15]: 0.79 log10CFU/ml
- Activity [16]: 1.9 log10CFU/ml
- Activity [17]: 0.067%
- Activity [18]: 0.065%
- Activity [19]: 0.066%
- Activity [20]: Active
- inhibition [21]: Active
- inhibition [7]: Active
- inhibition [8]: Active

SMILES: C#CCNC[C@@H]1C[C@H](c2cc(Br)cc(Br)c2)N1Cc1ccccc1Br (racemic)
- MIC99 [1]: 100 µM
- logP [2]: 5.82

SMILES: CC(C)NC[C@@H]1C[C@H](c2ccc(OC(F)(F)F)cc2)N1Cc1ccccc1OC(F)(F)F (racemic)
- MIC99 [1]: 23 µM
- logP [2]: 6.92

SMILES: CC(C)NC[C@@H]1C[C@H](c2ccccc2)N1Cc1ccccc1Br (racemic)
- MIC99 [1]: 94 µM
- logP [2]: 4.82

SMILES: COc1ccc([C@H]2C[C@@H](CN3CCCC3)N2Cc2ccccc2Br)cc1 (racemic)
- logP [2]: 4.68

SMILES: FC(F)(F)Oc1ccc(C2CCN(C[C@@H]3C[C@H](c4ccccc4)N3Cc3ccccc3Br)CC2)cc1 (racemic)
- MIC99 [1]: 100 µM
- logP [2]: 8.14

SMILES: CN(C)C[C@@H]1C[C@H](c2cc(Br)cc(Br)c2)N1Cc1ccccc1Br (racemic)
- MIC99 [1]: 80 µM
- logP [2]: 5.97

SMILES: CC(C)NC[C@@H]1C[C@H](c2ccccc2)N1Cc1ccccc1OC(F)(F)F (racemic)
- MIC99 [1]: 87 µM
- logP [2]: 5.49

SMILES: Brc1ccccc1CN1[C@H](CN2CCCC2)C[C@@H]1c1ccccc1 (racemic)
- MIC99 [1]: 30.5 µM
- logP [2]: 4.84

SMILES: CNC[C@@H]1C[C@H](c2ccc(OC(F)(F)F)cc2)N1Cc1ccccc1OC(F)(F)F (racemic)
- logP [2]: 6.14
- intrinsic clearance (CLint) [5]: < 60 µL/min/mg
- Activity [14]: Dose-Dependent Effect
- Activity [15]: 3.28 log10CFU/ml
- Activity [16]: 3.99 log10CFU/ml
- Activity [22]: 0.043%
- Activity [23]: 0.08%
- Activity [24]: 0.011%
- Activity [20]: Active
- Activity [25]: 0.027%
- Activity [26]: 0.068%
- inhibition [27]: inactive
- inhibition [28]: inactive
- inhibition [29]: inactive
- inhibition [30]: Active
- inhibition [31]: Active
- inhibition [32]: Active
- inhibition [33]: Active
- inhibition [34]: Active
- inhibition [7]: Active
- inhibition [8]: Active

SMILES: FC(F)(F)c1ccc(C2CCN(C[C@@H]3C[C@H](c4ccccc4)N3Cc3ccccc3Br)CC2)cc1 (racemic)
- MIC99 [1]: 100 µM
- logP [2]: 7.58
